Data as given in ChEMBL document CHEMBL2146472, “Identification and development of the 1,4-benzodiazepin-2-one and quinazoline-2,4-dione scaffolds as submicromolar inhibitors of HAT” (2012).
≈ marks a conversion by molar mass, not a printed value. Calls of active or inactive are those of the source. No cut-off for these calls is given here.

System: Trypanosoma brucei brucei
Assay: Antitrypanosomal activity against bloodstream form of Trypanosoma brucei brucei S427 after 48 hrs by Alamar Blue assay
Assay type: functional
Settings: not given
Outline: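 T. b. brucei S427 cultured in HMI-9 with 20% […] FCS, 37 °C, 5% CO2. Compounds from 0.1 M DMSO stocks diluted in HMI-9 (top wells 50, 200 or 400 μM), serially diluted; cells added at 2 × 10⁴ cells/mL. 48 h incubation, then resazurin (Alamar Blue) for further 24 h; fluorescence ex 530/em 590 nm. MIC determined in duplicate.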

| SMILES | MIC |
| --- | --- |
| C=CCN1C(=O)CN(CC2CCNCC2)C(=O)c2ccccc21 | inactive |
| O=C(O)CN1C(=O)CN(CC2CCCCC2)C(=O)c2cc(Cl)ccc21 | inactive |
| O=C(O)CN1C(=O)CN(CC2CCCCC2)C(=O)c2ccccc21 | inactive |
| CN1C(=O)CN(CC2CCNCC2)C(=O)c2ccccc21 | inactive |
| CN1C(=O)CN(CC2CCNCC2)C(=O)c2cc(Cl)ccc21 | inactive |

Same assay, conditions: S427, 48 h

| SMILES | MIC [µM] |
| --- | --- |
| CN1C(=O)CN(CC2CCCCC2)C(=O)c2cc(Cl)ccc21 | 62.5 (≈ 20.1 µg/mL) |
| CCOC(=O)CN1C(=O)CN(CC2CCCCC2)C(=O)c2ccccc21 | 125 (≈ 44.8 µg/mL) |
| CCOC(=O)Cn1c(=O)n(CC2CCCCC2)c(=O)c2ccccc21 | 31.2 (≈ 10.8 µg/mL) |
| O=C1c2ccccc2N(CC2CC2)C(=O)CN1CC1CCCCC1 | 62.5 (≈ 20.4 µg/mL) |
| O=c1c2cc(Cl)ccc2n(Cc2ccccc2)c(=O)n1CC1CCCCC1 | 62.5 (≈ 23.9 µg/mL) |
| C=CCN1C(=O)CN(CC2CCNCC2)C(=O)c2cc(Cl)ccc21 | 250 (≈ 87 µg/mL) |
| CCCCN1C(=O)CN(CC2CCNCC2)C(=O)c2ccccc21 | 62.5 (≈ 20.6 µg/mL) |
| Cn1c(=O)n(CC2CCCCC2)c(=O)c2ccccc21 | 62.5 (≈ 17 µg/mL) |
| CC(C)(C)OC(=O)N1CCC(Cn2c(=O)c3ccccc3n(Cc3ccccc3-c3ccccc3)c2=O)CC1 | 125 (≈ 65.7 µg/mL) |
| O=C1c2ccccc2N(Cc2ccccc2-c2ccccc2)C(=O)CN1CC1CCCCC1 | 125 (≈ 54.8 µg/mL) |
| CCCCN1C(=O)CN(CC2CCNCC2)C(=O)c2cc(Cl)ccc21 | 250 (≈ 91 µg/mL) |
| CCN1C(=O)CN(CC2CCCCC2)C(=O)c2cc(Cl)ccc21 | 62.5 (≈ 20.9 µg/mL) |
| CCN1C(=O)CN(CC2CCCCC2)C(=O)c2ccccc21 | 62.5 (≈ 18.8 µg/mL) |
| O=C1c2ccccc2N(Cc2ccccc2)C(=O)CN1CC1CCCCC1 | 31.2 (≈ 11.3 µg/mL) |
| CC(C)(C)OC(=O)N1CCC(Cn2c(=O)c3cc(Cl)ccc3n(Cc3ccc(-c4ccccc4)cc3)c2=O)CC1 | 125 (≈ 70 µg/mL) |
| O=C1c2ccccc2N(Cc2ccccc2-c2ccccc2)C(=O)CN1CC1CCNCC1 | 31.2 (≈ 13.7 µg/mL) |

| SMILES | MIC [µM] |
| --- | --- |
| CCCCN1C(=O)CN(CC2CCCCC2)C(=O)c2ccccc21 | 31.2 (≈ 10.3 µg/mL) |
| CN1C(=O)CN(CC2CCCCC2)C(=O)c2ccccc21 | 125 (≈ 35.8 µg/mL) |
| CCOC(=O)CN1C(=O)CN(CC2CCCCC2)C(=O)c2cc(Cl)ccc21 | 62.5 (≈ 24.6 µg/mL) |
| C=CCN1C(=O)CN(CC2CCCCC2)C(=O)c2ccccc21 | 125 (≈ 39.1 µg/mL) |
| CCCCn1c(=O)n(CC2CCCCC2)c(=O)c2cc(Cl)ccc21 | 62.5 (≈ 21.8 µg/mL) |
| C=CCN1C(=O)CN(CC2CCCCC2)C(=O)c2cc(Cl)ccc21 | 62.5 (≈ 21.7 µg/mL) |
| O=C1c2cc(Cl)ccc2N(CC2CC2)C(=O)CN1CC1CCCCC1 | 31.2 (≈ 11.3 µg/mL) |
| O=C1c2cc(Cl)ccc2N(Cc2ccccc2)C(=O)CN1CC1CCNCC1 | 125 (≈ 49.7 µg/mL) |
| CCOC(=O)Cn1c(=O)n(CC2CCCCC2)c(=O)c2cc(Cl)ccc21 | 250 (≈ 94.7 µg/mL) |
| CCCN1C(=O)CN(CC2CCCCC2)C(=O)c2ccccc21 | 62.5 (≈ 19.7 µg/mL) |
| O=c1c2cc(Cl)ccc2n(Cc2ccc(-c3ccccc3)cc2)c(=O)n1CC1CCCCC1 | 125 (≈ 57.4 µg/mL) |
| O=C1c2ccccc2N(Cc2ccccc2)C(=O)CN1CC1CCNCC1 | 250 (≈ 90.9 µg/mL) |
| CC(C)(C)OC(=O)N1CCC(Cn2c(=O)c3cc(Cl)ccc3n(Cc3ccccc3)c2=O)CC1 | 62.5 (≈ 30.2 µg/mL) |
| Cn1c(=O)n(CC2CCCCC2)c(=O)c2cc(Cl)ccc21 | 31.2 (≈ 9.57 µg/mL) |
| O=c1c2cc(Cl)ccc2n(Cc2ccccc2-c2ccccc2)c(=O)n1CC1CCCCC1 | 62.5 (≈ 28.7 µg/mL) |

Other lines, results leading:

| MIC [µM] | SMILES |
| --- | --- |
| 31.2 (≈ 10.9 µg/mL) | CCCN1C(=O)CN(CC2CCCCC2)C(=O)c2cc(Cl)ccc21 |
| 7.8 (≈ 3.69 µg/mL) | O=C1c2cc(Cl)ccc2N(Cc2ccccc2-c2ccccc2)C(=O)CN1CC1CCCCC1 |
| 7.8 (≈ 3.7 µg/mL) | O=C1c2cc(Cl)ccc2N(Cc2ccccc2-c2ccccc2)C(=O)CN1CC1CCNCC1 |
| 3.9 (≈ 1.66 µg/mL) | O=c1c2ccccc2n(Cc2ccccc2-c2ccccc2)c(=O)n1CC1CCNCC1 |
| 0.97 (≈ 0.446 µg/mL) | O=c1c2cc(Cl)ccc2n(Cc2ccc(-c3ccccc3)cc2)c(=O)n1CC1CCNCC1 |
| 15.6 (≈ 5 µg/mL) | CCn1c(=O)n(CC2CCCCC2)c(=O)c2cc(Cl)ccc21 |
| 15.6 (≈ 5.99 µg/mL) | O=c1c2cc(Cl)ccc2n(Cc2ccccc2)c(=O)n1CC1CCNCC1 |
| 15.6 (≈ 5.44 µg/mL) | O=c1c2ccccc2n(Cc2ccccc2)c(=O)n1CC1CCCCC1 |
| 15.6 (≈ 5.66 µg/mL) | CCCCN1C(=O)CN(CC2CCCCC2)C(=O)c2cc(Cl)ccc21 |
| 7.8 (≈ 3.31 µg/mL) | O=c1c2ccccc2n(Cc2ccccc2-c2ccccc2)c(=O)n1CC1CCCCC1 |
| 7.8 (≈ 3.42 µg/mL) | O=C1c2ccccc2N(Cc2ccc(-c3ccccc3)cc2)C(=O)CN1CC1CCCCC1 |
| 31.2 (≈ 8.93 µg/mL) | CCn1c(=O)n(CC2CCCCC2)c(=O)c2ccccc21 |
| 3.9 (≈ 1.84 µg/mL) | O=C1c2cc(Cl)ccc2N(Cc2ccc(-c3ccccc3)cc2)C(=O)CN1CC1CCCCC1 |
| 7.8 (≈ 4.37 µg/mL) | CC(C)(C)OC(=O)N1CCC(Cn2c(=O)c3cc(Cl)ccc3n(Cc3ccccc3-c3ccccc3)c2=O)CC1 |
| 0.97 (≈ 0.446 µg/mL) | O=c1c2cc(Cl)ccc2n(Cc2ccccc2-c2ccccc2)c(=O)n1CC1CCNCC1 |
| 15.6 (≈ 6.19 µg/mL) | O=C1c2cc(Cl)ccc2N(Cc2ccccc2)C(=O)CN1CC1CCCCC1 |
